Legend:
[1] = tested on: rno-miR-223-3p; experiment: qPCR in rat retina; format: in vivo, rat (Sprague–Dawley); conditions: increased by STZ; intravitreal AAV9, n = 3; Fig. 8A
[2] = tested on: STAT4; experiment: Western blot of rat retinal tissue; format: in vivo, rat (Sprague–Dawley); conditions: increased by STZ; intravitreal AAV9, n = 3; Fig. 8C
[3] = tested on: HIF-1α; experiment: Immunohistochemistry of rat retina; format: in vivo, rat (Sprague–Dawley); conditions: intravitreal AAV9, 16 weeks, n = 3; Fig. 6D
Outline: (§1)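 Male Sprague–Dawley rats, 6–8 weeks old, with STZ-induced diabetic retinopathy. Under intraperitoneal ketamine (80 μg/g) and xylazine (4 μg/g), rats received 5 μL intravitreal AAV9 (1 × 10^12 vg/mL) carrying the test sequence every 8 weeks; saline as control; n = 8 rats per group. At 16 weeks, eyes were paraffin-embedded, cut at 5 μm and immunostained. Relative positivity ratio scored; mean ± SD.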

[4] = tested on: p-STAT4; experiment: Western blot of rat retinal tissue; format: in vivo, rat (Sprague–Dawley); conditions: increased by STZ; intravitreal AAV9, n = 3; Fig. 8C
[5] = tested on: fibronectin; experiment: Immunohistochemistry of rat retina; format: in vivo, rat (Sprague–Dawley); conditions: vs STZ and STZ + NC; intravitreal AAV9, 16 weeks, n = 3; Fig. 6B
Outline: (§2)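 In the STZ-induced DR model in male SD rats, animals received intravitreal AAV9 (5 μL, 1 × 10^12 vg/mL, every 8 weeks; saline control; n = 8/group). At 16 weeks, eyeballs were paraffin-embedded and cut at 5 μm. Immunohistochemistry for fibronectin or PCNA followed, with relative positivity ratio quantified; n = 3.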

[6] = tested on: p-mTOR; experiment: Western blot of rat retinal tissue; format: in vivo, rat (Sprague–Dawley); conditions: increased by STZ; intravitreal AAV9, n = 3; Fig. 8G
[7] = tested on: HIF-1α; experiment: Western blot of rat retina; format: in vivo, rat (Sprague–Dawley); conditions: intravitreal AAV9, n = 3; Fig. S13B
Outline: (§3)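 STZ-diabetic male Sprague–Dawley rats (6–8 weeks) were given intravitreal AAV9 (5 μL, 1 × 10^12 vg/mL) every 8 weeks, with saline controls. Retinal protein was extracted in RIPA with protease and phosphatase inhibitors, run on 10% SDS–PAGE and transferred to PVDF. Membranes were blocked in 5% skimmed milk, probed with primary then secondary antibody, and developed by ECL.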

[8] = tested on: Notch 1; experiment: Western blot of rat retinal tissue; format: in vivo, rat (Sprague–Dawley); conditions: increased by STZ; intravitreal AAV9, n = 3; Fig. 8E
[9] = tested on: PCNA; experiment: Immunohistochemistry of rat retina; format: in vivo, rat (Sprague–Dawley); conditions: vs STZ and STZ + NC; intravitreal AAV9, 16 weeks, n = 3; Fig. 6C
Outline: as §2

[10] = tested on: p-AKT; experiment: Western blot of rat retinal tissue; format: in vivo, rat (Sprague–Dawley); conditions: increased by STZ; intravitreal AAV9, n = 3; Fig. 8F
[11] = tested on: VEGFA; experiment: Western blot of rat retina; format: in vivo, rat (Sprague–Dawley); conditions: intravitreal AAV9, n = 3; Fig. S13C
Outline: as §3

[12] = tested on: FBXW7; experiment: Western blot of rat retinal tissue; format: in vivo, rat (Sprague–Dawley); conditions: decreased by STZ; intravitreal AAV9, n = 3; Fig. 8D
[13] = tested on: VEGFA; experiment: Immunohistochemistry of rat retina; format: in vivo, rat (Sprague–Dawley); conditions: intravitreal AAV9, 16 weeks, n = 3; Fig. 6E
Outline: as §1

[14] = tested on: hnRNPA2B1; conditions: ref [33], [34]; cited from earlier work
[15] = tested on: STAT4; experiment: Western blot in hRECs; format: cell-based, human; conditions: high glucose (increased by HG), 1 μM, n = 3; Fig. 4D, E
Outline: (§4)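 hRECs (passages 5–6; 3000 cells/mL) were cultured 120 h in 5.5 mM glucose, 25 mM glucose or mannitol control medium, with 1 μM test peptide or TTR homotetramer added to high glucose. Lysis was in RIPA with protease/phosphatase inhibitors. Lysates were resolved on 10% SDS–PAGE, transferred to PVDF, blocked in 5% milk, probed and developed by ECL.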

[16] = tested on: hRECs; experiment: Tube formation assay; format: cell-based, human; conditions: high glucose, 1 μM, basement membrane matrix, 4 h, n = 5; Fig. 3D, E
Outline: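 hRECs (passages 5–6) in 25 mM glucose medium with 1 μM test peptide or TTR homotetramer, plus low-glucose and mannitol osmotic controls, were plated on basement membrane matrix. Tube formation was then assessed.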

[17] = tested on: VEGFA; experiment: Western blot in hRECs; format: cell-based, human; conditions: high glucose (enhanced by HG), n = 3; Fig. S8A, C
[18] = tested on: hRECs; experiment: Cell entry and localization in hRECs; format: cell-based, human; conditions: 1 μM, 2 h incubation, HG medium, 37 °C; confocal microscopy; Fig. 1D
Outline: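 Passage-6 hRECs spent 24 h in high-glucose medium at 37 °C, then 2 h with 1 μM test peptide, TTR homotetramer or scrambled peptide. Cells were PBS-washed, fixed (4% PFA, 20 min), permeabilized (0.1% Triton X-100) and stained overnight at 4 °C with anti-hnRNPA2B1, anti-TTR or anti-His-tag. Alexa Fluor 488/594 secondaries and Hoechst 33342 were used; imaging was confocal.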

[19] = tested on: p-AKT; experiment: Western blot in hRECs; format: cell-based, human; conditions: high glucose (increased by HG), 1 μM, n = 3; Fig. 4D, H
Outline: as §4

[20] = tested on: FBXW7 mRNA; experiment: qPCR in hRECs; format: cell-based, human; conditions: high glucose, 1 μM, n = 5, Fig. 4C
Outline: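 Total RNA came from hRECs grown 120 h in low-glucose, 25 mM high-glucose or mannitol control medium, with 1 μM test peptide or TTR homotetramer in high glucose. FBXW7 mRNA was quantified by qPCR with GAPDH as reference.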

[21] = tested on: hRECs; experiment: Wound healing assay; format: cell-based, human; conditions: high glucose, 1 μM, 24 h, n = 5; Fig. 3B, C
Outline: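 Wound-healing kit assay on hRECs (passages 5–6) in high-glucose (25 mM) phenol red-free DMEM containing 1 μM test compound. Low glucose (5.5 mM) and mannitol (20 mM) osmotic controls included. Closure followed over 24 h; n = 5; mean ± SD, one-way ANOVA with LSD post hoc test.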

[22] = tested on: STAT4 mRNA; experiment: qPCR in hRECs; format: cell-based, human; conditions: high glucose, 1 μM, n = 5, Fig. 4A
Outline: (§5)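 hRECs (passages 5–6) cultured 120 h in high-glucose (25 mM) medium with 1 μM test compound, alongside low-glucose and mannitol osmotic controls. Total RNA extracted and measured by qPCR: STAT4 mRNA normalised to GAPDH; hsa-miR-223-3p against a cel-miR-39-3p spike-in control. n = 5; mean ± SD; one-way ANOVA with LSD test.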

[23] = tested on: p-mTOR; experiment: Western blot in hRECs; format: cell-based, human; conditions: high glucose (increased by HG), 1 μM, n = 3; Fig. 4D, I
Outline: as §4

[24] = tested on: hRECs; experiment: CCK-8 proliferation assay; format: cell-based, human; conditions: 1 μM, 5 days
Outline: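 hRECs (passages 5–6; 3000 cells/mL) were grown in 25 mM glucose medium with 1 μM test peptide or TTR homotetramer, with 5.5 mM glucose and mannitol osmotic controls. Proliferation was read by CCK-8 after 5 days of culture; n = 5.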

[25] = tested on: hRECs; experiment: Apoptosis; format: cell-based, human; conditions: Annexin V flow cytometry; hyperglycemia; Fig. S7
Outline: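 hRECs (passages 5–6) were seeded at 3000 cells/mL and grown 120 h in low-glucose (5.5 mM), high-glucose (25 mM) or low-glucose + 20 mM mannitol (osmotic control) medium. TTR homotetramer (1 μM) or test peptide (1 μM) was added to the high-glucose medium. Apoptosis was measured by FITC Annexin V staining and flow cytometry.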

[26] = tested on: hsa-miR-223-3p; experiment: qPCR in hRECs; format: cell-based, human; conditions: high glucose, 1 μM, n = 5, Fig. 4B
Outline: as §5

[27] = tested on: Notch 1; experiment: Western blot in hRECs; format: cell-based, human; conditions: high glucose (increased by HG), 1 μM, n = 3; Fig. 4D, G
Outline: as §4

[28] = tested on: FBXW7; experiment: Western blot in hRECs; format: cell-based, human; conditions: high glucose (decreased by HG), 1 μM, n = 3; Fig. 4D, F
Outline: as §4

[29] = Kidney and liver pathological indexes; format: in vivo, rat (Sprague–Dawley); conditions: serum, STZ rats (raised vs normal), intravitreal AAV9
Outline: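 STZ-diabetic male SD rats were given intravitreal AAV9 every 8 weeks (5 μL, 1 × 10^12 vg/mL) or saline. Serum ALT, AST and ALP activities and BUN and creatinine concentrations were measured on an automatic biochemical analyzer.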

[30] = tested on: p-STAT4; experiment: Western blot in hRECs; format: cell-based, human; conditions: high glucose (increased by HG), 1 μM, n = 3; Fig. 4D, E
Outline: as §4

[31] = tested on: hRECs; experiment: EdU DNA synthesis assay; format: cell-based, human; conditions: high glucose (25 mM), 1 μM, n = 5; Fig. 2A, B
Outline: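 hRECs (passages 5–6; 3000 cells/mL) were kept in 25 mM glucose medium with 1 μM test peptide or TTR homotetramer, with low-glucose and mannitol controls. DNA synthesis was detected with an EdU labeling kit by confocal imaging, nuclei counterstained with Hoechst 33342; n = 5.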

[32] = tested on: hRECs; conditions: high-glucose environment; ref [33], [34]; cited from earlier work

With “TTR overexpression: Rat TTR (GenBank: AAH86946.1) cloned into the pAAV-MCS vector and packaged in AAV9, intravitreal” the rno-miR-223-3p expression [1] was “reversed”, the STAT4 protein level [2] was “significantly reversed” and the “HIF-1α level (IHC)” value [3] was “neither THIP-4 administration nor TTR overexpression affected the levels”. For the same substance, the p-STAT4 protein level [4] was “significantly reversed”, the fibronectin positivity ratio [5] was “lower” and the p-mTOR protein level [6] was “significantly reversed”. For the same substance, the “HIF-1α level (western blot)” value [7] was “neither THIP-4 administration nor elevated TTR expression affected the levels”, the “Notch 1 protein level” value [8] was “significantly reversed” and the PCNA positivity ratio [9] was “lower”. For the same substance, the p-AKT protein level [10] was “significantly reversed”, the “VEGFA level (western blot)” value [11] was “neither THIP-4 administration nor elevated TTR expression affected the levels” and the FBXW7 protein level [12] was “significantly reversed”. The “VEGFA level (IHC)” value [13] was “neither THIP-4 administration nor TTR overexpression affected the levels”.
In the case of transthyretin [TTR], the “level of hnRNPA2B1” value [14] is listed as “could not affect the level of hnRNPA2B1”, the STAT4 protein level [15] is listed as “significantly reversed” and the “tube length (tube formation)” value [16] is listed as “reversed by TTR and the THIPs”. The VEGFA level [17] was “neither the THIPs nor TTR could reverse this effect”, the cellular localization [18] was “mainly accumulated in the nucleus and their signals overlapped with that of hnRNPA2B1” and the p-AKT protein level [19] was “significantly reversed”. For the same substance, the FBXW7 expression level [20] was “this trend was reversed”, the wound healing [21] was “significantly inhibited the accelerated hREC healing” and the STAT4 expression level [22] was “reversed in the presence of TTR or the THIPs”. For the same substance, the p-mTOR protein level [23] was “significantly reversed”, the “proliferation (CCK-8), high glucose” value ([24]; high glucose (25 mM), n = 5, Fig. 2C) was “significantly abrogated” and the “proliferation (CCK-8), low glucose” value ([24]; low glucose (5.5 mM), Fig. S6) was “neither TTR nor the THIPs inhibited hREC proliferation”. For the same substance, the apoptosis [25] was “not significantly influenced”, the hsa-miR-223-3p expression level [26] was “reversed in the presence of TTR or the THIPs” and the “Notch 1 protein level” value [27] was “significantly reversed”. The FBXW7 protein level [28] was “significantly reversed”, the ALT activity ([29]; Fig. S12D) was “could not be affected by TTR or THIP-4” and the AST activity ([29]; Fig. S12E) was “could not be affected by TTR or THIP-4”. For the same substance, the ALP activity ([29]; Fig. S12F) was “could not be affected by TTR or THIP-4”, the p-STAT4 protein level [30] was “significantly reversed” and the “DNA synthesis (EdU)” value [31] was “significantly reversed this trend”. The “neovascularization of hRECs” value [32] was “inhibits the neovascularization of hRECs in a high-glucose environment”.

Source: PMC12008863 (Journal of Translational Medicine, 2025)
